ChEMBL document CHEMBL4229344 (Eur J Med Chem, 2018)
Calls of active or inactive are those of the source. No cut-off for these calls is given here.

Experiments:
[1] = target: Serine/threonine-protein kinase 3 (Homo sapiens) (UniProt Q13188); assay: Binding affinity to wild-type human partial length MST2 (D17 to E318 residues) expressed in bacterial expression system assessed as residual binding level at 1 uM by Kinomescan method relative to control
[2] = target: Serine/threonine-protein kinase BRSK1 (Homo sapiens) (UniProt Q8TDC3); assay: Binding affinity to wild-type human partial length BRSK1 (M1 to E754 residues) expressed in bacterial expression system assessed as residual binding level at 1 uM by Kinomescan method relative to control
[3] = Tmax in Sprague-Dawley rat at 1 mg/kg, iv; format: ADME, organism-based; details: in vivo
How it was run: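 Male Sprague-Dawley rats, 6–8 weeks old and fasted overnight, dosed IV at 1 mg/kg or PO at 10 mg/kg. Formulation was 5% DMSO/40% PEG400/55% saline (1 mg/mL). Jugular blood collected on heparin from 1 min to 8 h (IV) or 5 min to 24 h (PO). Plasma separated by centrifugation at 2–8 °C and stored at −80 °C.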

[4] = test system: NCI-H1703; assay: Cell cycle arrest in human NCI-H1703 cells assessed as accumulation at G0/G1 phase after 72 hrs by propidium iodide/RNase staining-based flow cytometric analysis; format: functional
How it was run: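 Cells treated with compound or DMSO for the stated periods, fixed overnight in 70% cold ethanol at −20 °C, stained with PI/RNase buffer, then analysed by flow cytometry for cell-cycle distribution. For NCI-H1703 stimulation, PDGF AA was used at 100 ng/mL.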

[5] = target: Tyrosine-protein kinase Tec (Homo sapiens) (UniProt P42680); assay: Binding affinity to wild-type human partial length TEC (L341 to D620 residues) expressed in bacterial expression system assessed as residual binding level at 1 uM by Kinomescan method relative to control
[6] = target: SRSF protein kinase 3 (Homo sapiens) (UniProt Q9UPE1); assay: Binding affinity to wild-type human partial length SRPK3 (P41 to P567 residues) expressed in bacterial expression system assessed as residual binding level at 1 uM by Kinomescan method relative to control
[7] = target: Dual specificity protein kinase CLK4 (Homo sapiens) (UniProt Q9HAZ1); assay: Binding affinity to wild-type human partial length CLK4 (R135 to K481 residues) expressed in bacterial expression system assessed as residual binding level at 1 uM by Kinomescan method relative to control
How it was run: (§1)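 Kinome-wide competition binding screen against a panel of 468 purified kinases/mutants, with the test compound at a single concentration of 1 μM. Read-out is the relative binding activity of each kinase in the presence of compound.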

[8] = target: Calcium-dependent protein kinase 1 (Plasmodium falciparum) (UniProt P62344); assay: Binding affinity to wild-type Plasmodium falciparum 3D7 full length CDPK1 (M1 to S524 residues) expressed in mammalian expression system assessed as residual binding level at 1 uM by Kinomescan method relative to control
How it was run: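 KINOMEscan competition binding against 468 purified kinases/mutants, test compound at 1 µM; residual binding relative to control.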

[9] = target: Cyclin-dependent kinase-like 1 (Homo sapiens) (UniProt Q00532); assay: Binding affinity to wild-type human full length CDKL1 (M1 to I358 residues) expressed in mammalian expression system assessed as residual binding level at 1 uM by Kinomescan method relative to control
How it was run: (§2)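 Single-concentration (1 μM) competition-binding screen run by KINOMEscan against a panel of 468 purified kinases and mutants. The read-out is the relative binding activity of the test compound to each kinase.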

[10] = test system: NCI-H1703; assay: Antiproliferative activity against human NCI-H1703 cells after 72 hrs by CellTiter-Glo or CCK-8 assay; format: functional; details: NCI-H1703, 72 h
How it was run: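 Cells in RPMI 1640 with 10% FBS at 37 °C, 5% CO2, seeded at 1–3 × 10^4 cells/mL with serial compound dilutions for 72 h. Viability read by CellTiter-Glo luminescence or CCK-8 absorbance (450/655 nm), normalized to DMSO control.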

[11] = target: Serine/threonine-protein kinase 17A (Homo sapiens) (UniProt Q9UEE5); assay: Binding affinity to wild-type human partial length DRAK1 (R32 to E363 residues) expressed in bacterial expression system assessed as residual binding level at 1 uM by Kinomescan method relative to control
[12] = target: Serine/threonine-protein kinase PLK2 (Homo sapiens) (UniProt Q9NYY3); assay: Binding affinity to wild-type human partial length PLK2 (H58 to F354 residues) expressed in mammalian expression system assessed as residual binding level at 1 uM by Kinomescan method relative to control
How it was run: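 KINOMEscan competition binding against a panel of 468 purified kinases/mutants, compound tested at 1 μM; readout is relative binding activity versus control.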

[13] = target: Serine/threonine-protein kinase RIO1 (Homo sapiens) (UniProt Q9BRS2); assay: Binding affinity to wild-type human full length RIOK1 (M1 to K568 residues) expressed in bacterial expression system assessed as residual binding level at 1 uM by Kinomescan method relative to control
How it was run: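 Single-concentration KINOMEscan (DiscoverX) binding screen at 1 μM against a panel of 468 purified kinases and mutants. The read-out is binding relative to control.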

[14] = target: Ribosomal protein S6 kinase alpha-4 (Homo sapiens) (UniProt O75676); assay: Binding affinity to wild-type human partial length N-terminal RPS6KA4 kinase domain 1 expressed in bacterial expression system assessed as residual binding level at 1 uM by Kinomescan method relative to control
[15] = test system: Tyrosine-protein kinase ABL1 (Homo sapiens), P00519 [Q252H]; assay: Binding affinity to human phosphorylated ABL1 Q252H mutant expressed in mammalian expression system assessed as residual binding level at 1 uM by Kinomescan method relative to control; how it was run: as §2
[16] = target: Mitogen-activated protein kinase 4 (Homo sapiens) (UniProt P31152); assay: Binding affinity to wild-type human partial length ERK4 (M1 to L365 residues) expressed in bacterial expression system assessed as residual binding level at 1 uM by Kinomescan method relative to control; how it was run: as §1
[17] = test system: EOL1; assay: Antitumor activity against human EOL-1 cells xenografted in nu/nu mouse assessed as induction of apoptosis at 25 to 100 mg/kg/day, ip by DAB staining-based TUNEL assay; format: functional, organism-based
How it was run: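 Female nu/nu mice (6 weeks) given subcutaneous right-flank injection of 5 million EOL-1 cells in PBS/Matrigel 1:1. At 200–400 mm3 tumors, randomized to groups of 6 and dosed daily i.p. for 14 days at 25, 50 or 100 mg/kg/d in 0.5% methylcellulose/0.4% Tween80. Tumor volume = W²×L/2, measured daily.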

[18] = test system: Epidermal growth factor receptor (Homo sapiens), P00533 [UNDEFINED MUTATION]; assay: Binding affinity to human partial length EGFR L747-S752del/P753S mutant expressed in bacterial expression system assessed as residual binding level at 1 uM by Kinomescan method relative to control
How it was run: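 Kinome-wide single-concentration binding screen (KINOMEscan) at 1 μM against a panel of 468 purified kinases and mutants. Read-out is relative binding of each kinase compared with control. Selectivity across the panel was summarised as an S(10) score.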

[19] = Apparent clearance in Sprague-Dawley rat at 1 mg/kg, iv; format: ADME, organism-based; details: in vivo, read-out: CL(app) (converted)

Ribosomal protein S6 kinase alpha-4 (Homo sapiens), sequence (O75676 whole entry, looked up, the tested form may be a part): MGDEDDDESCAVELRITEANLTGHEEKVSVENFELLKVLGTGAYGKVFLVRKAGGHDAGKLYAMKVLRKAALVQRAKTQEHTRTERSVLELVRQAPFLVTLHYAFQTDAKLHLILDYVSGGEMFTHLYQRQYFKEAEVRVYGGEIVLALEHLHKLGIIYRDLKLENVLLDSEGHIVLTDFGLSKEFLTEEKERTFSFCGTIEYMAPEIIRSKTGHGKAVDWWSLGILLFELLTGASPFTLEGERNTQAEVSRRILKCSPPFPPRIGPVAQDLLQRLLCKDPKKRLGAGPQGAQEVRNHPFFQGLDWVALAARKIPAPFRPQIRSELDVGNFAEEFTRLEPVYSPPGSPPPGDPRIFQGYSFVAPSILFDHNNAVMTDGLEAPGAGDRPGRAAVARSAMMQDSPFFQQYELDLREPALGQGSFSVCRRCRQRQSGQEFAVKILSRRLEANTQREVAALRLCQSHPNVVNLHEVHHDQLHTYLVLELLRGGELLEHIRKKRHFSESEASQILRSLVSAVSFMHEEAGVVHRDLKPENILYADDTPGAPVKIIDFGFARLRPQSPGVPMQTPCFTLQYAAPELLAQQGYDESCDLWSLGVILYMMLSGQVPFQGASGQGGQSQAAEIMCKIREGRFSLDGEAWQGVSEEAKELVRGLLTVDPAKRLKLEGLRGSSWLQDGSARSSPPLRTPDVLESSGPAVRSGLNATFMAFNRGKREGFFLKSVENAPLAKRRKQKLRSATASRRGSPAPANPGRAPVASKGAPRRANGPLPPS
Serine/threonine-protein kinase PLK2 (Homo sapiens), sequence (Q9NYY3 whole entry, looked up, the tested form may be a part): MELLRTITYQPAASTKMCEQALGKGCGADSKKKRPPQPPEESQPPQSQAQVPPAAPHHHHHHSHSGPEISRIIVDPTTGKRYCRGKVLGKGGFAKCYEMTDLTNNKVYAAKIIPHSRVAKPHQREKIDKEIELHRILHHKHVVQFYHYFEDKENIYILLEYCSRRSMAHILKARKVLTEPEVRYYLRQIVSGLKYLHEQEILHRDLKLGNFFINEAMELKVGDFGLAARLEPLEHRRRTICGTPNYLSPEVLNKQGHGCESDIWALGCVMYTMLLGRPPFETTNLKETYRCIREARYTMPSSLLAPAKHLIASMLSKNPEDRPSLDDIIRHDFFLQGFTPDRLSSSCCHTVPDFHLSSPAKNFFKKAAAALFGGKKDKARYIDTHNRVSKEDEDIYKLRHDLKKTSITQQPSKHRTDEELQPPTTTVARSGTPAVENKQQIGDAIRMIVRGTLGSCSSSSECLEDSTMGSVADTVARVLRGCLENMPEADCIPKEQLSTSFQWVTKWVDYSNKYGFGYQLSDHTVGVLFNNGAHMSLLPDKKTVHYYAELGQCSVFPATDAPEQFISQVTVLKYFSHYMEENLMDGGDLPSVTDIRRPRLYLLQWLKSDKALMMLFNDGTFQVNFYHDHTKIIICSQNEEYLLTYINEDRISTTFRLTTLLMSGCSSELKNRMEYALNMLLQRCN
Serine/threonine-protein kinase 17A (Homo sapiens), sequence (Q9UEE5 whole entry, the tested form may be a part): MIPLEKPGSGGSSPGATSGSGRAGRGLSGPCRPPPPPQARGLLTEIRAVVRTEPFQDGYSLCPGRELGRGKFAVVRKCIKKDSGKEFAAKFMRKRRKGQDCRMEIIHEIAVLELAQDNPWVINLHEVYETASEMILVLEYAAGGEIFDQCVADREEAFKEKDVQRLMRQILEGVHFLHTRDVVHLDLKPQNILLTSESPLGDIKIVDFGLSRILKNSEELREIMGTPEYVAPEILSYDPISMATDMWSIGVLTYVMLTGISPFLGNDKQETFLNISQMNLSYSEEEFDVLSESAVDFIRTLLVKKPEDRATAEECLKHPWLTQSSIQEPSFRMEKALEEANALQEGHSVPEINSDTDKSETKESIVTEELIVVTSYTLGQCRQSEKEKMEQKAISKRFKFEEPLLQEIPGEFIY
SRSF protein kinase 3 (Homo sapiens), sequence (Q9UPE1 whole entry, the tested form may be a part): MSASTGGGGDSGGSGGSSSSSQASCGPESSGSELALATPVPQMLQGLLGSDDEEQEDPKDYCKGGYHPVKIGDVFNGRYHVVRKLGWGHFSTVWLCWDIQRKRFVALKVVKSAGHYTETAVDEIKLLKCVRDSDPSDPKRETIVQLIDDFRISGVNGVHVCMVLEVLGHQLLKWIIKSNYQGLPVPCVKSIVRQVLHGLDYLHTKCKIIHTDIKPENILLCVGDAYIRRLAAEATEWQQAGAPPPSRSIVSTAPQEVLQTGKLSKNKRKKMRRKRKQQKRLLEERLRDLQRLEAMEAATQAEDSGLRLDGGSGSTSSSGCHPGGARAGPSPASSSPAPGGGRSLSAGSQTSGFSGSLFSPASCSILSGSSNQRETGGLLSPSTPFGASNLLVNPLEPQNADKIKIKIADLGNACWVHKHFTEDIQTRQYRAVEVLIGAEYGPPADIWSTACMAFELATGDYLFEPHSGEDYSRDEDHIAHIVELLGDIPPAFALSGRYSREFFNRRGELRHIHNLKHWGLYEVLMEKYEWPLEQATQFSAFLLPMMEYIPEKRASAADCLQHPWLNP
Tyrosine-protein kinase Tec (Homo sapiens), sequence (P42680 whole entry, the tested form may be a part): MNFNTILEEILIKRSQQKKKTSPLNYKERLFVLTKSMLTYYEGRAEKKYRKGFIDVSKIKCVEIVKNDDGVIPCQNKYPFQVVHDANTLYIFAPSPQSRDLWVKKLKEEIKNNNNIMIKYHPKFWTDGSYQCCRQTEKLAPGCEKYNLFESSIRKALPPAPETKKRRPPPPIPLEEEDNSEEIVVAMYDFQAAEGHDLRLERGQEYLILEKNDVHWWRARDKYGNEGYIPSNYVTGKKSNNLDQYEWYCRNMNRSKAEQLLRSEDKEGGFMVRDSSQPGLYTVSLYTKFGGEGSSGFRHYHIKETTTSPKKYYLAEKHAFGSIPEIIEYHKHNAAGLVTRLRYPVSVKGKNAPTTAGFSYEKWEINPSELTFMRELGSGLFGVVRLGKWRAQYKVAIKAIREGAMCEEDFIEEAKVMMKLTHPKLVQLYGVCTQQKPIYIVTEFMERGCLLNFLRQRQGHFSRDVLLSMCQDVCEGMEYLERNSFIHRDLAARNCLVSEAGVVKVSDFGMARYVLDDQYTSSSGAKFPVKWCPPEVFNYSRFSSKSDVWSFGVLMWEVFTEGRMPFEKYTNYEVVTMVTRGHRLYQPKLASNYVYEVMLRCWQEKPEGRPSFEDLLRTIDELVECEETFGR
Calcium-dependent protein kinase 1 (Plasmodium falciparum), sequence (P62344 2-524 limits assumed): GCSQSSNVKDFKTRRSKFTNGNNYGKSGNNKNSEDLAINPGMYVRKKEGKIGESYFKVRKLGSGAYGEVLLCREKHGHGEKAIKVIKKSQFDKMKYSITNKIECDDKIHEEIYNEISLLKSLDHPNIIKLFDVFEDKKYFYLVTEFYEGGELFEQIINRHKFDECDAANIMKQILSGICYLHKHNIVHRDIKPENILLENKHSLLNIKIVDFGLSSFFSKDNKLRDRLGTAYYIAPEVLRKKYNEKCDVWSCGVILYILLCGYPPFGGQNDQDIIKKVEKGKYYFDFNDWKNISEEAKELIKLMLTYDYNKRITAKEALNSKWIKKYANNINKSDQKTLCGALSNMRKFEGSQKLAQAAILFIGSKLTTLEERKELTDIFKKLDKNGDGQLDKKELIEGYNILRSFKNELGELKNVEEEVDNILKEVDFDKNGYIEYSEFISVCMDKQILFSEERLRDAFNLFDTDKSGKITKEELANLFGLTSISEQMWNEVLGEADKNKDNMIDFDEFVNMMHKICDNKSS
Cyclin-dependent kinase-like 1 (Homo sapiens), sequence (Q00532 whole entry, the tested form may be a part): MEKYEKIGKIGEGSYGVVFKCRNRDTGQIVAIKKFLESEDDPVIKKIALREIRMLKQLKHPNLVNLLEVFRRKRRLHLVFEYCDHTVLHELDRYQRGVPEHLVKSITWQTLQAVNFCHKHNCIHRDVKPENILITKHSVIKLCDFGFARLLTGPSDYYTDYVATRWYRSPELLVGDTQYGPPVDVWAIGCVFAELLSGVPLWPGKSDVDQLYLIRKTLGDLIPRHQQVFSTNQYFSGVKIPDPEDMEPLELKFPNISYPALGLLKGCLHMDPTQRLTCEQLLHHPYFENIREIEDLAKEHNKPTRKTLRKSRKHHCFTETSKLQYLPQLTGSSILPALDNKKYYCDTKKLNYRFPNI
Dual specificity protein kinase CLK4 (Homo sapiens), sequence (Q9HAZ1 whole entry, looked up, the tested form may be a part): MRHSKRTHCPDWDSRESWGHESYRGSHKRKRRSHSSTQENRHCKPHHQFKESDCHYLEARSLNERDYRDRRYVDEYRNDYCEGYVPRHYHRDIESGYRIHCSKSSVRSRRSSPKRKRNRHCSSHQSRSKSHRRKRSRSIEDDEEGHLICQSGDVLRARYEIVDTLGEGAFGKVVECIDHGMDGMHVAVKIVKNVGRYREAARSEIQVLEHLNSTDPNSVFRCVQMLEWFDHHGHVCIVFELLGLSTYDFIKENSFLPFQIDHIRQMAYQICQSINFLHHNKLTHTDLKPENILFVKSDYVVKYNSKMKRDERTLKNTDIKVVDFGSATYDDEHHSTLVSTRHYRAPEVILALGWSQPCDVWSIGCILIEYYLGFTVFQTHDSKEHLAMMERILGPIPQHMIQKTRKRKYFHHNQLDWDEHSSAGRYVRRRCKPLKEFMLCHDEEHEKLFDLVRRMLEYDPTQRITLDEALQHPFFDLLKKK
Serine/threonine-protein kinase 3 (Homo sapiens), sequence (Q13188 whole entry, the tested form may be a part): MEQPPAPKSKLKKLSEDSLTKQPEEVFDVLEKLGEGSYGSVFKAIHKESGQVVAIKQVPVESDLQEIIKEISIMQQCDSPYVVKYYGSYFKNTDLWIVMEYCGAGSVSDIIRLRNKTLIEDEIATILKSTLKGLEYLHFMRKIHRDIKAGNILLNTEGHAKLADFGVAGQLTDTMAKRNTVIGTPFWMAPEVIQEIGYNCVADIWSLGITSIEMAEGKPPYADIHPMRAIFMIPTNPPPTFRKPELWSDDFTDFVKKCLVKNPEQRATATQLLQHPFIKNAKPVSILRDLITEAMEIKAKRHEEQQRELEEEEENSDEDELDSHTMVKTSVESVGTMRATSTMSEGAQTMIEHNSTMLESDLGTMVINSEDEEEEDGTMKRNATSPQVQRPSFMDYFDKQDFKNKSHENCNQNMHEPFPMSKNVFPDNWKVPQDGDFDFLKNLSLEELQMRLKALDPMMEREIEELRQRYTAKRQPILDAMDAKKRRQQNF

Cc1ccc(NC(=O)c2ccc(CN(CCN(C)C)C(=O)c3cccnc3)cc2)cc1Nc1nccc(-c2cccnc2)n1
Activity [1]: 100% | Activity [2]: 93% | Tmax [3]: 1.02 min | Activity [4]: Dose-dependent effect | Activity [5]: 100% | Activity [6]: 85% | Activity [7]: 66% | Activity [8]: 82% | Activity [9]: 85% | GI50 [10]: 5.37 µM | Activity [11]: 77% | Activity [12]: 87% | Activity [13]: 100% | Activity [14]: 82% | Activity [15]: 100% | Activity [16]: 89% | Activity [17]: Active | Activity [18]: 96% | clearance [19]: 32.7 mL/min/kg
